Laboratory results reported in ChEMBL document CHEMBL1155224, “Discovery of new inhibitors of resistant Streptococcus pneumoniae penicillin binding protein (PBP) 2x by structure-based virtual screening” (J Med Chem, 2009).
Substitutions are numbered along the chain they refer to. Calls of active or inactive are those of the source. No cut-off for these calls is given here.

How the values were obtained:
[1] = target: T1, Penicillin-binding protein 2x (Streptococcus pneumoniae serotype 4 (strain ATCC BAA-334 / TIGR4)) (UniProt P14677); test: (§1) Inhibition of penicillin-resistant Streptococcus pneumoniae 5204 PBP2X preincubated for 4 hrs before addition of substrate (R)-[2-(benzoylamino)propionylsulfanyl]acetic acid
T1 sequence (whole entry): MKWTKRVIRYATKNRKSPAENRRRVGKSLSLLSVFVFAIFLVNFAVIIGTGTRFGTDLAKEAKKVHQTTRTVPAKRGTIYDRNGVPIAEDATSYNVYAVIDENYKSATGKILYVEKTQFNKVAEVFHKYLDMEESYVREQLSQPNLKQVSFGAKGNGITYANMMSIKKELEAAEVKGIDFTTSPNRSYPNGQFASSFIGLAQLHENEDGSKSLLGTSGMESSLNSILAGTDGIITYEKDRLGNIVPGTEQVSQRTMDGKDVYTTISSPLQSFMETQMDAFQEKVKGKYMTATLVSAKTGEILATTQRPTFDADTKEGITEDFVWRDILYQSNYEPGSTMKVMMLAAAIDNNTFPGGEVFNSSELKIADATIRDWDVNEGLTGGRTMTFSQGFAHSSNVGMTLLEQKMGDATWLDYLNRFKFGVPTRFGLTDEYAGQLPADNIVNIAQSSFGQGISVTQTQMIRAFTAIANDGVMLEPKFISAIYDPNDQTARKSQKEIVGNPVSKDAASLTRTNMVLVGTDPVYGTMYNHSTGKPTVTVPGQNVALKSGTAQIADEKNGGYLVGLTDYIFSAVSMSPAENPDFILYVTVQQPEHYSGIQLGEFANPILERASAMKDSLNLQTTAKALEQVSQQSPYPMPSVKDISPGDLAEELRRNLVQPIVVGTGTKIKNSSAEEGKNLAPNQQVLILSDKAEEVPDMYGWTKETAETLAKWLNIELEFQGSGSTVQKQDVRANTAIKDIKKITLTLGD
Outline: (§2)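 0.6 μM 5204-PBP2x preincubated 4 h at 25 °C with inhibitor in 10 mM sodium phosphate pH 7.0, 70 mM D-alanine, 0.01 mg/mL BSA, 1% DMF, 0.01% Triton X-100. Assays were run in triplicate, and IC50 was fitted from residual activity versus decreasing inhibitor concentrations.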

[2] = target: T2, Penicillin-binding protein 2X (Streptococcus pneumoniae R6) (UniProt P59676); test: (§3) Inhibition of penicillin-sensitive Streptococcus pneumoniae R6 PBP2X preincubated for 1 hr before addition of substrate (R)-[2-(benzoylamino)propionylsulfanyl]acetic acid
T2 sequence (whole entry): T1 sequence (whole entry) with T385M
Outline: (§4)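 Compounds taken from 100 mM DMF stocks (1% DMF final) and preincubated with 0.09 μM R6-PBP2x in 10 mM sodium phosphate pH 7.0 with 0.01 mg/mL BSA, 60 min, 25 °C. Spontaneous hydrolysis without enzyme measured. Triplicates. IC50 fitted from residual activity versus decreasing inhibitor concentration, with 0.01% Triton X-100.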

[3] = target: T1, Penicillin-binding protein 2x (Streptococcus pneumoniae serotype 4 (strain ATCC BAA-334 / TIGR4)); test: Inhibition of penicillin-resistant Streptococcus pneumoniae 5204 PBP2X; outline: as §2
[4] = target: Penicillin-binding protein 2x (Streptococcus pneumoniae serotype 4 (strain ATCC BAA-334 / TIGR4), UniProt P14677); test: as §1; outline: as §2
[5] = target: T1, Penicillin-binding protein 2x (Streptococcus pneumoniae serotype 4 (strain ATCC BAA-334 / TIGR4)); test: Inhibition of penicillin-resistant Streptococcus pneumoniae 5204 PBP2X assessed as residual activity at 100 uM preincubated for 1 hr before addition of substrate (R)-[2-(benzoylamino)propionylsulfanyl]acetic acid
[6] = Inhibition of Streptococcus pneumoniae PBP1B after 60 mins by SDS-PAGE; settings: read-out: IC50
Outline: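 Test compounds incubated with 0.7 μM PBP1b in 10 mM sodium phosphate pH 7.0 for 60 min at 30 °C. Remaining active enzyme counter-labeled with 10 μM fluorescein-labeled ampicillin for 20 min. Reaction stopped, proteins separated by SDS-PAGE and read by fluorescence imaging with background subtracted.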

[7] = target: T3, Penicillin-binding protein 2X (Streptococcus pneumoniae R6, UniProt P59676); test: as §3; outline: as §4
T3 sequence (P59676 whole entry): T1 sequence (whole entry) with T385M

Structure (SMILES)	Activity [1]	Activity [2]	other results
Cc1cc(SCC2=C(C(=O)[O-])N3C[C@@H](NC(=O)CSc4c(Cl)cc(/C=C/C(=O)NCC(=O)[O-])cc4Cl)[C@H]3SC2)cc(C)[n+]1CCC[N+]1(C)CCOCC1	Active	Active	
CC(NC(=O)C(C)NC(=O)CCCCCN)C(=O)O (stereo not given)	inactive	inactive	
CC1(C)S[C@@H]2[C@H](NC(=O)[C@H](N)c3ccc(O)cc3)C(=O)N2[C@H]1C(=O)O	Active	Active	
C[C@@H](O)[C@H]1C(=O)N2C(C(=O)O)=C(S[C@@H]3CN[C@H](C(=O)N(C)C)C3)[C@H](C)[C@H]12	Active	Active	
CCO/N=C(\C(=O)N[C@@H]1C(=O)N2C(C(=O)[O-])=C(C[n+]3cccc4c3ncn4CCCNC)CS[C@H]12)c1nsc(N)n1	Active	Active	
Cc1cc(Cl)ccc1NC(=O)Nc1c(Oc2ccc(Cl)cc2)ccc(Cl)c1S(=O)(=O)O			Activity [3]: Active; IC50 [4]: 71 µM; Activity [5]: 50%; IC50 [6]: 259 µM; IC50 [7]: 336 µM
CO[C@H]1CCC[C@H]2C1=C(C(=O)O)N1C(=O)[C@H]([C@@H](C)O)[C@@H]21	Active	Active	
CO/N=C(\C(=O)N[C@@H]1C(=O)N2C(C(=O)O)=C(COC(N)=O)CS[C@H]12)c1ccco1	Active	Active	
CC(=O)NC1CON(C2(C(=O)O)CCC(=O)O2)C1=O (stereo not given)	Active	Active	
CCn1c2ccccc2c2cc(/C=C3\S/C(=N\C(Cc4ccccc4)C(=O)O)N(c4ccccc4)C3=O)ccc21 (stereo not given)	inactive	inactive	
CC/C=C(\C(=O)N[C@@H]1C(=O)N2C(C(=O)O)=C(COC(N)=O)CS[C@H]12)c1csc(N)n1	Active	Active	
NCCSCc1cnccc1SC1=C(C(=O)O)N2C(=O)[C@@H](NC(=O)/C(=N\O)c3nc(N)sc3Cl)[C@H]2SC1	Active	Active	
Nc1nc(/C(=N/O)C(=O)N[C@@H]2C(=O)N3C(C(=O)O)=C(/C=C4\CCN([C@@H]5CCNC5)C4=O)CS[C@H]23)ns1	Active	Active	
C[C@@H](O)[C@H]1C(=O)N2C(C(=O)[O-])=C(SC3Cn4cnc[n+]4C3)[C@H](C)[C@H]12 (stereo not given in full)	Active	Active	
CCn1c2ccccc2c2cc(/C=C3\S/C(=N\c4ccccc4)N(C(C(=O)O)C(C)C)C3=O)ccc21 (stereo not given)	inactive	inactive	
C[C@@H](O)[C@H]1C(=O)N2C(C(=O)O)=C(SCCNC=N)C[C@H]12	Active	Active	
N[C@@H](C(=O)N[C@@H]1C(=O)N2C(C(=O)O)=C(Cl)CC[C@H]12)c1ccccc1	Active	Active	
COc1c(N2CCNC(C)C2)c(F)cc2c(=O)c(C(=O)O)cn(C3CC3)c12 (stereo not given)	Active	Active	
C[C@@H](NC(=O)c1ccccc1)C(=O)SCC(=O)O	Active	Active	
CO/N=C(\C(=O)N[C@@H]1C(=O)N2C(C(=O)OCOC(=O)C(C)(C)C)=C(/C=C\c3scnc3C)CS[C@H]12)c1csc(N)n1	Active	Active	
C[C@H]1COc2c(N3CCN(C)CC3)c(F)cc3c(=O)c(C(=O)O)cn1c23	Active	Active	

Structure (SMILES)	Activity [1]	Activity [2]	other results
CC(=O)OCC1=C(C(=O)O)N2C(=O)[C@@H](NC(=O)Cc3cccs3)[C@H]2SC1	Active	Active	
CCO/N=C(\C(=O)NC1C(=O)N2C(C(=O)[O-])=CC(/C=C/Sc3cc[n+](C)cc3)SC12)c1nsc(N)n1 (stereo not given)	Active	Active	
Nc1cc(SCSC2=C(C(=O)O)N3C(=O)[C@@H](NC(=O)/C(=N/O)c4nc(N)sc4Cl)[C@H]3SC2)nc(N)n1	Active	Active	
CO/N=C(\C(=O)N[C@@H]1C(=O)N2C(C(=O)O)=C(CSc3nc(=O)c(O)nn3C)CS[C@H]12)c1csc(N)n1	Active	Active	
CO/N=C(\C(=O)N[C@@H]1C(=O)N2C(C(=O)O)=C(COC(C)=O)CS[C@H]12)c1csc(N)n1	Active	Active	
O=C(COc1ccccc1)N[C@H]1CON([C@@]2(C(=O)O)CCC(=O)O2)C1=O	Active	Active	
O=C(Cc1cccs1)N[C@@H]1C(=O)N2C(C(=O)O)=C(/C=C/c3ccc([N+](=O)[O-])cc3[N+](=O)[O-])CS[C@H]12	Active	Active	
CC=CC1=C(C(=O)O)N2C(=O)[C@@H](NC(=O)[C@H](N)c3ccc(O)cc3)[C@H]2SC1	Active	Active	
COCC1=C(C(=O)O)N2C(=O)[C@@H](NC(=O)/C(=N\OC)c3csc(N)n3)[C@H]2SC1	Active	Active	
CC(=O)C[n+]1ccc(SCC2=C(C(=O)[O-])N3C(=O)[C@@H](NC(=O)/C(=N/OC4CCCC4)c4csc(N)n4)[C@H]3SC2)cc1	Active	Active	
C[C@@H](O)[C@H]1C(=O)N2C(C(=O)O)=C(SC3CN(C4=NCCS4)C3)[C@H](C)[C@H]12	Active	Active	
CC1(C)S[C@@H]2[C@H](NC(=O)[C@H](N)c3ccccc3)C(=O)N2[C@H]1C(=O)O	Active	Active	
N[C@@H](C(=O)N[C@@H]1C(=O)N2C(C(=O)O)=C(Cl)CS[C@H]12)c1ccccc1	Active	Active	
C=CC1=C(C(=O)O)N2C(=O)[C@@H](NC(=O)/C(=N\O)c3csc(N)n3)[C@H]2SC1	Active	Active	
C[C@H]1NCc2cc(-c3ccc4c(=O)c(C(=O)O)cn(C5CC5)c4c3OC(F)F)ccc21	Active	Active	
CCC1C(=O)N2CC1CC(OC)=C2C(=O)O (stereo not given)	Active	Active	
C[C@@H](O)[C@H]1C(=O)N2C(C(=O)O)=C([C@H]3CCCO3)S[C@H]12	Active	Active	
CCn1c2ccccc2c2cc(/C=C3\S/C(=N\c4ccccc4)N(C(C(=O)O)c4ccccc4)C3=O)ccc21 (stereo not given)	inactive	inactive	
CC(=N)N1CC[C@H](SC2=C(C(=O)O)N3C(=O)[C@H]([C@@H](C)O)[C@H]3C2)C1	Active	Active	
O=C(O)c1cc(-c2ccc(/C=C3\S/C(=N\c4ccccc4)N(c4ccccc4)C3=O)o2)ccc1Cl	inactive	inactive	
